≈ marks a conversion by molar mass, not a printed value.
Columns and labels:
[1] = target: T1, Prostaglandin E2 receptor EP1 subtype (Homo sapiens) (UniProt P34995); experiment: Antagonist activity human EP1 receptor assessed as inhibition of PGE2-induced effect at 1 uM by reporter gene assay relative to control
T1 sequence (whole entry): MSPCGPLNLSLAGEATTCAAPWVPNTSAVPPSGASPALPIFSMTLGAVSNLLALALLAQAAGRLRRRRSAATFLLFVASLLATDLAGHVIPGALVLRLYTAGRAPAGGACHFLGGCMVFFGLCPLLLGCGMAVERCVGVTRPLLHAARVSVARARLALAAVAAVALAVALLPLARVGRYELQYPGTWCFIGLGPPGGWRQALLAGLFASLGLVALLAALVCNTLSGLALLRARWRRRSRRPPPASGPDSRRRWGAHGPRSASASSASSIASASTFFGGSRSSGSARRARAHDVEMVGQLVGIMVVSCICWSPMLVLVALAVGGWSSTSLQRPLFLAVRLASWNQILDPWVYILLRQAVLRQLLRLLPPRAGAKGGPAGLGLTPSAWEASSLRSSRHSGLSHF

[2] = target: T2, Prostaglandin E2 receptor EP1 subtype (Homo sapiens, UniProt P34995); experiment: Antagonist activity human EP1 receptor assessed as inhibition of PGE2-induced effect by reporter gene assay
T2 sequence (P34995 whole entry): T1 sequence (whole entry)
Method in brief: (§1)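 Human EP1 receptor-expressing recombinant cells stimulated with PGE2; antagonism read out by reporter-gene assay or by intracellular Ca2+ release; IC50 in nM.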

[3] = target: Prostaglandin E2 receptor EP2 subtype (Homo sapiens, UniProt P43116); experiment: Binding affinity to human EP2 receptor
Sequence of Prostaglandin E2 receptor EP2 subtype (P43116 whole entry): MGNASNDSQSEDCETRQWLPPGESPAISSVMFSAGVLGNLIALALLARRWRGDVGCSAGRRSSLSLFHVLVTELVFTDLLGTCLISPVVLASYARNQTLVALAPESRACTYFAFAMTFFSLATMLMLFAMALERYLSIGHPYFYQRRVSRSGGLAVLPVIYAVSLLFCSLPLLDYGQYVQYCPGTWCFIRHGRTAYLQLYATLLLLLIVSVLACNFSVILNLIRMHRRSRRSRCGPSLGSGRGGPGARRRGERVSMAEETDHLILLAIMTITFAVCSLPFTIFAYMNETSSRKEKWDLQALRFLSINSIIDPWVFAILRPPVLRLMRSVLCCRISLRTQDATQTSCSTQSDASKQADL

Cytochrome P450 2C19 = Cytochrome P450 2C19 (Homo sapiens, UniProt P33261); experiment: Inhibition of human CYP2C19; type: ADME
Sequence of Cytochrome P450 2C19 (P33261 whole entry): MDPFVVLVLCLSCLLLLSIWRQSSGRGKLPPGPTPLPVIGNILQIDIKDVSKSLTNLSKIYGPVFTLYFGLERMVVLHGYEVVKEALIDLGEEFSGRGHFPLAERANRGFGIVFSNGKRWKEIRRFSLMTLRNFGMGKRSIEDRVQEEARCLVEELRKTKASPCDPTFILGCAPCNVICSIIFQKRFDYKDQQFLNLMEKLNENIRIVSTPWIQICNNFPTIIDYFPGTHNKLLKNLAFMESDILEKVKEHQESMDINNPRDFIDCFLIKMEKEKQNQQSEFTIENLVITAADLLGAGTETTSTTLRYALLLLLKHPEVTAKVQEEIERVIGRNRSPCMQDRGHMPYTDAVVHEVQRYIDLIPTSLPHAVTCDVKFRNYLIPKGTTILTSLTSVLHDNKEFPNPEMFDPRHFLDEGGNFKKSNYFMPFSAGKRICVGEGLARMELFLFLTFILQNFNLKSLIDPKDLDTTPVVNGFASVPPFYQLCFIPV

Cytochrome P450 1A2 = target: T3, Cytochrome P450 1A2 (Homo sapiens, UniProt P05177); experiment: Inhibition of human CYP1A2; type: ADME
T3 sequence (P05177 whole entry): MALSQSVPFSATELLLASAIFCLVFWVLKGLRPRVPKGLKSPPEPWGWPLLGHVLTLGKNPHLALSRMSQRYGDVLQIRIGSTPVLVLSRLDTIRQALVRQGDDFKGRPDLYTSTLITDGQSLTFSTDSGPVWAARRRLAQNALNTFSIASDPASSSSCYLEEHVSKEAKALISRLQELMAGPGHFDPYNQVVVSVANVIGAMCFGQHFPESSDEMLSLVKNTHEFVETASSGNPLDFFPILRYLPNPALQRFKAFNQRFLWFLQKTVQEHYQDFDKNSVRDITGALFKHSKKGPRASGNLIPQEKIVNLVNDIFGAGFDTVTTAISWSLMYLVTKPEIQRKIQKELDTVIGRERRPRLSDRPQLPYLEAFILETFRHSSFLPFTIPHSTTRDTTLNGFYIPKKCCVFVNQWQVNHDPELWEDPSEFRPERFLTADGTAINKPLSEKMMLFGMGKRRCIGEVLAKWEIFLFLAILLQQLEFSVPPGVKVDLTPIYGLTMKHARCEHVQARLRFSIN

albumin = albumin (Homo sapiens, UniProt P02768); experiment: Binding affinity to albumin in plasma (unknown origin); type: ADME; details: read-out: PPB (converted)
Sequence of albumin (P02768 whole entry): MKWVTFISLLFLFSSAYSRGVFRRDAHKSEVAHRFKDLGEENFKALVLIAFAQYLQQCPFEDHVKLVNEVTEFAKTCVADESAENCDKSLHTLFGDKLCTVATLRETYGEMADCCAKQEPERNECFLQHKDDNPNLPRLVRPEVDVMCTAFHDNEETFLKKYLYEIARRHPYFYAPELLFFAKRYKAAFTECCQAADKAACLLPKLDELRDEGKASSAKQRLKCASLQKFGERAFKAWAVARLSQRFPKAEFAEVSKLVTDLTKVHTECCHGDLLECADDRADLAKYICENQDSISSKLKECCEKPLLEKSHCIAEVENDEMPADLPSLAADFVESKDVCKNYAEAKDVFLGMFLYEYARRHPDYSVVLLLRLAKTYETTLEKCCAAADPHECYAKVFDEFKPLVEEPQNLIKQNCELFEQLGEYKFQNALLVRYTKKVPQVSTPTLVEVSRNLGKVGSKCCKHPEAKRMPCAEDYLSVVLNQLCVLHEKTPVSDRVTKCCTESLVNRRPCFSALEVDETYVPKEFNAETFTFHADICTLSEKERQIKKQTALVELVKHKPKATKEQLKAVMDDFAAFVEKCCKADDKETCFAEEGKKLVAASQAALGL

Cytochrome P450 2C9 = Cytochrome P450 2C9 (Homo sapiens, UniProt P11712); experiment: Inhibition of human CYP2C9; type: ADME
Sequence of Cytochrome P450 2C9 (P11712 whole entry): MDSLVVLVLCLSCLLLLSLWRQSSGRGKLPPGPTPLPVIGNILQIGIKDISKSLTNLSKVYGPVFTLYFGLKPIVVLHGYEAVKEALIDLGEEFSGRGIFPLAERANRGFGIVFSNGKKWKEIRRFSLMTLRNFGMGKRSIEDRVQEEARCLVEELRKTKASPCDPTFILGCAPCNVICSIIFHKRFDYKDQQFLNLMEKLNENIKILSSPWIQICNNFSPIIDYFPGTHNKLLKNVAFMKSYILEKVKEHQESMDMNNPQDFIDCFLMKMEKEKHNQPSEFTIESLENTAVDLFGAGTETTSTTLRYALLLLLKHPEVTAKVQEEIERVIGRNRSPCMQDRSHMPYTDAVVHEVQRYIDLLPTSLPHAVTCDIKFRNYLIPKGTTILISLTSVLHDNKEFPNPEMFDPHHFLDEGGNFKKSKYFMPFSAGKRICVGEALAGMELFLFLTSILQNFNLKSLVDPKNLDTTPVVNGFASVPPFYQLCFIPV

Cytochrome P450 2D6 = Cytochrome P450 2D6 (Homo sapiens, UniProt P10635); experiment: Inhibition of human CYP2D6; type: ADME
Sequence of Cytochrome P450 2D6 (P10635 whole entry): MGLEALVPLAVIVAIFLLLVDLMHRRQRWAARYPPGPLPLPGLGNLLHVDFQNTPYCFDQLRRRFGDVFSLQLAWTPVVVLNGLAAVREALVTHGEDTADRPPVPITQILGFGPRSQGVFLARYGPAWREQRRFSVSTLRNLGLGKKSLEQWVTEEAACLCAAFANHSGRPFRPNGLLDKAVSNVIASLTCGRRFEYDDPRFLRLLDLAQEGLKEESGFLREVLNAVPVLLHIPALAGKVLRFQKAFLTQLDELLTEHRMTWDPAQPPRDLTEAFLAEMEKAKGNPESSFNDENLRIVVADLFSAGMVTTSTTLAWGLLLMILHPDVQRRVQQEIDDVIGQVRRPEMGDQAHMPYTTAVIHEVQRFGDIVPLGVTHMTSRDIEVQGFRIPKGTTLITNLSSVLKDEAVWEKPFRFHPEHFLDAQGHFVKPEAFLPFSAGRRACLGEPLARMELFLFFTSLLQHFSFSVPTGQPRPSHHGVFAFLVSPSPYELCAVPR

[4] = Intrinsic clearance in rat liver microsomes; type: ADME; details: read-out: CLH
Method in brief: (§2)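 Rat or human hepatic microsomes; test compound at 0.5 µM; CLint calculated from elimination ratio between 0 and 20 min; expressed as ml/min/kg.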

[5] = Solubility of the compound at pH 6.8; type: physicochemical; details: buffer
Method in brief: (§3)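 Solubility measured in aqueous buffer at pH 1.2 and pH 6.8; reported in […].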

Cytochrome P450 3A4 = Cytochrome P450 3A4 (Homo sapiens, UniProt P08684); experiment: Inhibition of human CYP3A4; type: ADME
Sequence of Cytochrome P450 3A4 (P08684 whole entry): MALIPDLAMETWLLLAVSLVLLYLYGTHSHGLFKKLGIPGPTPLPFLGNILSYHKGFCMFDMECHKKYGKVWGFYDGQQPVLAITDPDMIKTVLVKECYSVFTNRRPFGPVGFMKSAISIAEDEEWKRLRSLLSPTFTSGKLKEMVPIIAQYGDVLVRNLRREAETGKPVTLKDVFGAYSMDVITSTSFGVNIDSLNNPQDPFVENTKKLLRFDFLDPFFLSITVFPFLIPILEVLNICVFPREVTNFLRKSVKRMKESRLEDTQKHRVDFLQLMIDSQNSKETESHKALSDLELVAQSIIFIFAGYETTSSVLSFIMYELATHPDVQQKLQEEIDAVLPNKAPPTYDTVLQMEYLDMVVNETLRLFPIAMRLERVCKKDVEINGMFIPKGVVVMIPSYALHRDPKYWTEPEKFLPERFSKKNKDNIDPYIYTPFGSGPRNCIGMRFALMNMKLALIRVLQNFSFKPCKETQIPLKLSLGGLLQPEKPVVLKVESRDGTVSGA

[6] = Apparent permeability in MDCK cells; type: ADME, cell-based, Canis lupus familiaris; details: dog
Method in brief: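 Epithelial permeability across Madin–Darby canine kidney cell monolayer, with atenolol as reference.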

Salmonella typhimurium = experiment: Genotoxicity in Salmonella typhimurium TA98 by Ames test; type: toxicity, organism-based; details: salmonella enterica subsp. enterica serovar typhimurium
Method in brief: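 Bacterial reverse mutation (Ames) test in amino acid-requiring Salmonella typhimurium TA98, detecting point mutations.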

[7] = Solubility of the compound in water; type: physicochemical
[8] = Intrinsic clearance in human liver microsomes; type: ADME; details: read-out: CLH; method in brief: as §2
[9] = target: T2, Prostaglandin E2 receptor EP1 subtype; experiment: Antagonist activity human EP1 receptor assessed as inhibition of PGE2-induced intracellular Ca2+ release by cell-based assay; type: functional; method in brief: as §1
[10] = Solubility of the compound at pH 1.2; type: physicochemical; details: buffer; method in brief: as §3
[11] = Cmax in rat at 10 mg/kg, po; type: ADME, organism-based; parameters: dose 10 mg/kg, route oral; details: in vivo
Method in brief: (§4)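 Rats (n = 3) given single oral dose, 10 mg/kg; plasma Cmax, AUC and bioavailability derived from pharmacokinetic profile.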

[12] = target: T2, Prostaglandin E2 receptor EP1 subtype; experiment: Binding affinity to human EP1 receptor
[13] = target: T4, Prostaglandin E2 receptor EP3 subtype (Homo sapiens, UniProt P43115); experiment: Binding affinity to human EP3 receptor
T4 sequence (P43115 whole entry): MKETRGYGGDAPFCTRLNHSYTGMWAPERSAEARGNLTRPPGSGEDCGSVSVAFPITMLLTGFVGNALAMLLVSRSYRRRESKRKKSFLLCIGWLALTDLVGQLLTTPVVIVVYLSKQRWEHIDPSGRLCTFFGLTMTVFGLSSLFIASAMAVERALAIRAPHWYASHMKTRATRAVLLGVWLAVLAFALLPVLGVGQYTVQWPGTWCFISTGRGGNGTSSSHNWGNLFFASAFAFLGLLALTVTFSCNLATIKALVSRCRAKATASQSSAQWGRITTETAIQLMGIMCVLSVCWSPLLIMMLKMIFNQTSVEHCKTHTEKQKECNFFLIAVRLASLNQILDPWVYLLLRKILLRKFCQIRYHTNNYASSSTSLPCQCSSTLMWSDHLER

[14] = AUC (0 to infinity) in rat at 10 mg/kg, po; type: ADME, organism-based; parameters: time infinity, dose 10 mg/kg, route oral; details: plasma; method in brief: as §4
[15] = Oral bioavailability in rat at 10 mg/kg; type: ADME, organism-based; details: in vivo; method in brief: as §4
Thromboxane A2 receptor = target: T5, Thromboxane A2 receptor (Homo sapiens, UniProt P21731); experiment: Inhibition of TP receptor (unknown origin)
T5 sequence (P21731 whole entry): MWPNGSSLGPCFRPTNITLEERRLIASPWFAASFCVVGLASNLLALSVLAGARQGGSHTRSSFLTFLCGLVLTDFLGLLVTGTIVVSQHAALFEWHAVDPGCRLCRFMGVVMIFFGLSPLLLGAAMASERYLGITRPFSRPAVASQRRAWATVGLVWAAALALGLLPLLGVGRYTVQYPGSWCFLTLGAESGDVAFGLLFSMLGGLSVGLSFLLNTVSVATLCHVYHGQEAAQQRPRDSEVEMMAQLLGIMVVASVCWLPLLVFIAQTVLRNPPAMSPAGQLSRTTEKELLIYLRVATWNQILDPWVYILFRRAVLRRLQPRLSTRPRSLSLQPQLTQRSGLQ

[16] = target: Prostaglandin E2 receptor EP4 subtype (Homo sapiens, UniProt P35408); experiment: Binding affinity to human EP4 receptor
Sequence of Prostaglandin E2 receptor EP4 subtype (P35408 whole entry): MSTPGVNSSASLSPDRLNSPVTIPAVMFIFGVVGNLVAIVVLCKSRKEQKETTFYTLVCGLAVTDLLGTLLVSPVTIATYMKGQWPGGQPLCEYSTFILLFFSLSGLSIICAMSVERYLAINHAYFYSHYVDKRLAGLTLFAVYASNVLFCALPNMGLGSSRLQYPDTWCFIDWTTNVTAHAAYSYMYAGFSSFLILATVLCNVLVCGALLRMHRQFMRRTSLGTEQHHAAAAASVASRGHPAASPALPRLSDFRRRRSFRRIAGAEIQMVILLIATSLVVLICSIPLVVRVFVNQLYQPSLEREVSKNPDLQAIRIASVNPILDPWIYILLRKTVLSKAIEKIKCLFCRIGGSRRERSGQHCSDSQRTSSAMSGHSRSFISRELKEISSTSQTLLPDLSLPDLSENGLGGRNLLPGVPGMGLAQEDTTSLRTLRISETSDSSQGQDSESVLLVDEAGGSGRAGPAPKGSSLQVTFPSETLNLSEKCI

Compound: Cc1c(-c2ccccc2)nn(-c2nc(C(=O)O)cs2)c1-c1cccnc1
- inhibition [1]: 34%

Compound: Cc1c(-c2ccccc2)nn(-c2nc(C(=O)O)cs2)c1-c1ccc(F)cc1
- IC50 [2]: 100 nM

Compound: COc1c(-c2ccccc2)nn(-c2nc(C(=O)O)cs2)c1-c1ccccc1
- inhibition [1]: 18%

Compound: Cc1c(-c2ccccc2)nn(-c2nc(C(=O)O)cs2)c1-c1ccc(N)cc1
- inhibition [1]: 10%

Compound: Cc1sc(-n2nc(-c3ccccc3)c(C)c2-c2ccccc2)nc1C(=O)O
- IC50 [2]: 330 nM

Compound: Cc1c(-c2ccccc2)nn(-c2nc(C(=O)O)cs2)c1-c1cnn(C)c1
- inhibition [1]: 8%

Compound: Cc1c(-c2ccccc2)nn(-c2nc(C(=O)O)cs2)c1-c1cccc(F)c1
- IC50 [2]: 50 nM

Compound: Cc1c(-c2ccccc2)nn(-c2nc(C(=O)O)cs2)c1-c1ccccc1
- Ki [3]: > 8700 nM
- IC50 (Cytochrome P450 2C19): 4710 nM
- IC50 (Cytochrome P450 1A2): 7930 nM
- fraction unbound (albumin): 0.0029
- IC50 (Cytochrome P450 2C9): > 10000 nM
- IC50 (Cytochrome P450 2D6): > 10000 nM
- CLint scaled [4]: 15 mL/min/kg
- solubility [5]: 401 µg/mL (≈ 1110 µM)
- IC50 (Cytochrome P450 3A4): > 10000 nM
- Papp [6]: 51.6 ×10⁻⁶ cm/s
- Activity (Salmonella typhimurium): Non-toxic
- solubility [7]: 129 µg/mL (≈ 357 µM)
- CLint scaled [8]: 35 mL/min/kg

Compound: Cc1c(-c2ccccc2)nn(-c2ccc(C(=O)O)s2)c1-c1ccccc1
- IC50 [2]: 1000 nM

Compound: Cc1c(-c2ccccc2)nn(-c2ccc(C(=O)O)o2)c1-c1ccccc1
- inhibition [1]: 24%

Compound: Cc1c(-c2ccccc2)nn(-c2nc(/C=C/C(=O)O)cs2)c1-c1ccccc1
- IC50 [2]: 500 nM

Compound: Cc1c(-c2ccccc2)nn(-c2nc(C(=O)O)co2)c1-c1ccccc1
- inhibition [1]: 33%

Compound: O=C(O)c1csc(-n2nc(-c3ccccc3)c(O)c2-c2ccccc2)n1
- IC50 [2]: 60 nM

Compound: Cc1c(-c2ccccc2)nn(-c2cccc(C(=O)O)n2)c1-c1ccccc1
- inhibition [1]: 48%

Compound: CCc1c(-c2ccccc2)nn(-c2nc(C(=O)O)cs2)c1-c1ccccc1
- inhibition [1]: -4%

Compound: O=C(O)c1csc(-n2nc(-c3ccccc3)c(Br)c2-c2ccccc2)n1
- IC50 [2]: 20 nM

Compound: O=C(O)c1csc(-n2nc(-c3ccccc3)c(F)c2-c2ccccc2)n1
- IC50 [2]: 30 nM

Compound: O=C(O)c1csc(-n2nc(-c3ccccc3)c3oc4ccccc4c32)n1
- IC50 [2]: 20 nM

Compound: Cc1c(-c2ccccc2)nn(-c2cncc(C(=O)O)c2)c1-c1ccccc1
- inhibition [1]: 26%

Compound: Cc1c(-c2ccccc2)nn(-c2nc(C(=O)O)cs2)c1-c1ccsc1
- IC50 [2]: 80 nM

Compound: O=C(O)c1csc(-n2nc(-c3ccccc3)c(C(F)(F)F)c2-c2ccccc2)n1
- IC50 [2]: 150 nM

Compound: O=C(O)c1csc(-n2nc(-c3ccccc3)c3c2-c2ccccc2C3)n1
- fraction unbound (albumin): 0.0032
- IC50 [9]: 40 nM
- IC50 [2]: 0.9 nM
- CLint scaled [4]: 927 mL/min/kg
- solubility [5]: 57 µg/mL (≈ 159 µM)
- solubility [7]: 4 µg/mL (≈ 11.1 µM)
- CLint scaled [8]: 425 mL/min/kg

Compound: Cc1c(-c2ccccc2)nn(-c2nc(C(=O)O)cs2)c1-c1cncnc1
- inhibition [1]: 24%

Compound: O=C(O)c1csc(-n2nc(-c3ccccc3)c(I)c2-c2ccccc2)n1
- IC50 [2]: 130 nM

Compound: O=C(O)c1csc(-n2nc(-c3ccccc3)c3c2-c2ccccc2CC3)n1
- IC50 [2]: > 100 nM

Compound: O=C(O)c1csc(-n2nc(-c3ccccc3)c(Cl)c2-c2ccccc2)n1
- IC50 [2]: 60 nM

Compound: O=C(O)c1csc(-n2nc3c(c2-c2ccccc2)CCc2ccccc2-3)n1
- fraction unbound (albumin): 0.0012
- IC50 [9]: 20 nM
- IC50 [2]: 2 nM
- CLint scaled [4]: 236 mL/min/kg
- solubility [5]: 10 µg/mL (≈ 26.8 µM)
- solubility [7]: 20 µg/mL (≈ 53.6 µM)
- CLint scaled [8]: 149 mL/min/kg

Compound: Cc1c(-c2ccccc2)nn(-c2nc(C(=O)O)cs2)c1-c1cccs1
- IC50 [2]: 120 nM

Compound: Nc1c(-c2ccccc2)nn(-c2nc(C(=O)O)cs2)c1-c1ccccc1
- Ki [3]: > 8700 nM
- solubility [10]: 867 µg/mL (≈ 2390 µM)
- IC50 (Cytochrome P450 2C19): 6140 nM
- IC50 (Cytochrome P450 1A2): 7100 nM
- fraction unbound (albumin): 0.01
- Cmax [11]: 6.33 µM
- IC50 (Cytochrome P450 2C9): 5620 nM
- Ki [12]: 8 nM
- Ki [13]: > 5000 nM
- IC50 [9]: 60 nM
- AUC(0-inf) [14]: 17.4 µM·h
- IC50 (Cytochrome P450 2D6): > 10000 nM
- IC50 [2]: 20 nM
- CLint scaled [4]: 29 mL/min/kg
- bioavailability [15]: 26%
- solubility [5]: 1010 µg/mL (≈ 2790 µM)
- IC50 (Cytochrome P450 3A4): > 10000 nM
- Papp [6]: 12.2 ×10⁻⁶ cm/s
- Activity (Salmonella typhimurium): Non-toxic
- IC50 (Thromboxane A2 receptor): 200 nM
- solubility [7]: 865 µg/mL (≈ 2390 µM)
- CLint scaled [8]: 19 mL/min/kg
- Ki [16]: > 2700 nM

Source: ChEMBL document CHEMBL3091274, “SAR-based optimization of 2-(1H-pyrazol-1-yl)-thiazole derivatives as highly potent EP1 receptor antagonists” (Bioorg Med Chem Lett, 2013)
